High-throughput results (PubChem BioAssay)
CRFBP-R2 agonist: agonists of human CRF-binding protein/CRF-R2 receptor complex; HEK293 CRF-R2/CRF-BP, calcium dye fluorescence (FLIPR); percent of saturating CRF peptide response; activation, % at 13.2 µM; AID 588473; hit rate 0.46% among 350,000;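 active = activation of at least 50%, plus an integration ratio under a set limit after plate pattern correction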
CRFR2-BP antag: blocks CRF-induced signaling of the CRF-BP/CRF-R2 complex. HEK293 CRF-R2/CRF-BP, CRF-induced calcium fluorescence. inhibition, % at 11.8 µM. hit rate 0.59% among 350,000;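 active = inhibition of the ligand-induced calcium signal above about 50% at the single tested concentration, limit read from the data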
DDE Tn7 FP inh: disrupts Tn7 cyclic peptide binding to fibrin D-Dimer-E complex. FP displacement of FITC-Tn7 peptide from fibrin DD(E); 0% = median of compound wells per plate. P02675. inhibition, % at 8.3 µM. hit rate 0.13% among 370,000;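 active = inhibition above the mean of compounds falling within the control limits plus 3 SD of them, cut at about 14% in these data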
Target sequence (P02675 whole entry, looked up): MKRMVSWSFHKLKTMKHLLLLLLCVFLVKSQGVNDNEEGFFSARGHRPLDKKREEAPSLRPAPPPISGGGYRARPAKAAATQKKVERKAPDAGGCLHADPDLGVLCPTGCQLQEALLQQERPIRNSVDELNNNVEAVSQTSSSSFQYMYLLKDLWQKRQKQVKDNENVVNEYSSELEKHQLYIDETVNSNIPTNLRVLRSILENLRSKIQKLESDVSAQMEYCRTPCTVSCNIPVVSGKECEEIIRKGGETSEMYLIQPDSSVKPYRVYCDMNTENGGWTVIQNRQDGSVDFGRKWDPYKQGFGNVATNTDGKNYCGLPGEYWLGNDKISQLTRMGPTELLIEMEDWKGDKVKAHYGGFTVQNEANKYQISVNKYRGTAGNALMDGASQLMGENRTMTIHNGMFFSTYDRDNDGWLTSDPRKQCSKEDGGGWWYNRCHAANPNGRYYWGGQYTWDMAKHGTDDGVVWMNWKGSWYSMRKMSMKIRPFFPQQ
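System: human fibrin DD(E); quantity: Fibrin-DD(E) at 2 µM final; also added: fluorescent Tn7 probe at 0.1 µM; compound dosing: single nominal test concentration of 8.3 µM per compound; schedule: 10 min preincubation, 3 h with tracer, room temperature; detection: fluorescence polarization of the labelled Tn7 tracer; repeats: one replicate per compound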
DDE Tn6 FP inh: inhibitors of Tn6 peptide binding to human fibrin DD(E); P02675; Fibrin DD(E) TRITC-Tn6 fluorescence polarization displacement; inhibition, % at 8.3 µM; hit rate 0.21% among 370,000; AID 720509;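 active = inhibition above a per-campaign cutoff: mean of compounds within control limits plus 3 SD, cut at about 15% in these data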
Each line names hits and unclear results; the compound was inactive in the other large screens. Sampled rows, rich in hits. Any-hit rate of the full collection: about 1.3%.

COc1ccc2nc(C)cc(Nc3ccc(C)cc3)c2c1	none
CCCc1cc2c(OC)ccc(O)c2c(=O)n1C	none (no result: CRFBP-R2 agonist, CRFR2-BP antag)
CC1=CC2=NC(=O)/C(=C/c3coc4ccc(Cl)cc4c3=O)C(=N)N2O1	CRFBP-R2 agonist 106
CC(NC(=O)N1CCOCC1)c1ccccc1 (stereo not given)	none
N/C(Cc1ccccc1Sc1ccccc1)=N\O	CRFR2-BP antag 61
NC(=O)c1ncn([C@@H]2O[C@H](C(=O)N3CCCN(Cc4ccccc4F)CC3)[C@@H](O)[C@H]2O)n1	none (no result: CRFBP-R2 agonist, CRFR2-BP antag)
CC(=O)N1c2ccccc2C(=O)NCC1C(=O)NC(C)(C)C (stereo not given)	none (no result: CRFBP-R2 agonist, CRFR2-BP antag)
Cc1ccc(C(=O)OCn2nnc3ccccc3c2=O)cc1[N+](=O)[O-]	CRFR2-BP antag 79
O=C(C1CCCC1)N1CCCC(Nc2ccc(F)cc2)C1 (stereo not given)	CRFBP-R2 agonist 117
CCOC(=O)/C(C#N)=C/C=C1/C=CC=CN1C	none
Nc1ccc2c(c1)C(=NO)c1ccccc1-2	CRFR2-BP antag 96
O=C(c1cc2ccccc2o1)N1CCCCCC1	none
CCOC(=O)c1cc(S(=O)(=O)Nc2cccc(OC)c2)cn1C	none
CN(CC(=O)NCc1ccc(F)cc1)S(=O)(=O)c1ccc(Br)s1	CRFR2-BP antag 72
O=C(N/N=C/c1c(O)ccc2ccccc12)c1ccc(Br)o1	CRFBP-R2 agonist 101
COc1ccc(CC(=O)OCC(=O)c2c[nH]c3ccccc23)cc1	none
CC1(NC(=O)c2ccc(C#Cc3cccc(F)c3)cn2)COC1	none (no result: CRFBP-R2 agonist, CRFR2-BP antag)
C/C=C/C(=O)N1CCc2cc(S(=O)(=O)N(C)Cc3ccco3)ccc21	none (no result: CRFBP-R2 agonist, CRFR2-BP antag)
Nc1ccc(-c2c3ccc(=O)cc-3oc3cc(O)ccc23)cc1C(=O)O	none
Cc1ccc2c(cnn2C(=O)CCC(=O)N2CCCCC2)c1	CRFR2-BP antag 71
CCN(CC)c1ccc(/C=C(/C#N)c2nc3ccc(C)cc3[nH]2)c(OC(C)C)c1	CRFBP-R2 agonist 176
N/C(Cc1cccc2ccccc12)=N\O	none
COc1cc(/C=C(\C#N)C(=O)Nc2ccc3c(c2)OCCO3)ccc1O	CRFR2-BP antag 73
CC(=NNC(=O)c1ccncc1)c1ccc2ccccc2c1O	CRFBP-R2 agonist 297
CN(C)CCCn1c(=S)[nH]c2ccccc2c1=O	none
O=C(C1CCCC1)N1CCCC(Nc2ccccc2)C1 (stereo not given)	none
CN1CCc2c(sc3c2C(=O)NC(c2cccs2)N3)C1 (stereo not given)	CRFBP-R2 agonist 58
O=C(CCCN=C1NS(=O)(=O)c2ccccc21)OCC(=O)c1ccccc1	none
Cc1ccc(C(=O)N/C(=C/c2ccc(-c3ccc([N+](=O)[O-])cc3)o2)C(=O)NCCCN(C)C)cc1	CRFBP-R2 agonist 52
O=[N+]([O-])c1cccc(-c2nc(-c3ccccn3)no2)c1	CRFR2-BP antag 59
O=C(N/N=C\c1c(O)ccc2ccccc12)c1cncc(Br)c1	CRFBP-R2 agonist 167
CCOC(=O)c1c(-c2ccc(C)cc2)csc1NC(=O)/C(C#N)=C/c1ccc(O)c(OC)c1	CRFBP-R2 agonist 195
CC1CC(C)CN(S(=O)(=O)N2CCCC(C(=O)NCCc3ccccc3)C2)C1 (stereo not given)	none
COc1ccc2c(c1OC)c(=O)n1c3ccc(OC(C)C(=O)NCCCN4CCOCC4)cc3c3ccnc2c31 (stereo not given)	none (no result: DDE Tn7 FP inh, DDE Tn6 FP inh)
O=C(O)c1cc(=O)c2c(Cl)cc(Cl)cc2[nH]1	none
CCCOc1ccc(C(=O)NNC(=S)NC(=O)c2cccs2)cc1	CRFBP-R2 agonist 113
CC(Oc1ccc(Cl)cc1)C(=O)NNC(=S)NC(=O)c1ccco1 (stereo not given)	CRFBP-R2 agonist 135
c1ccc(-c2nnc(SCc3nnc(-c4cccs4)o3)o2)cc1	none
C=C(C)Cn1c(=O)c2c(nc3n2CC(C)CN3Cc2ccccc2)n(C)c1=O (stereo not given)	CRFR2-BP antag 88
O=C(Nc1ccccc1Oc1cccnc1)C1CCCN(Cc2ccccc2O)C1 (stereo not given)	CRFR2-BP antag 99
C#CCNC(=O)C1=C[C@H](c2ccc3c(c2)OCO3)[C@@H](CCCO)[C@H](OCC)O1	CRFR2-BP antag 81
COc1cc(/C=C/C(=O)OCC(=O)Nc2ccc3c(c2)OCCO3)ccc1O	none
CC(C)(C)n1nc2c(c1NC(=O)Cc1ccccc1)CS(=O)(=O)C2	CRFR2-BP antag 55
Cc1c(C(=O)O)c(O)cc2c1C(=O)c1c(O)c([C@@H]3O[C@H](CO)[C@@H](O)[C@H](O)[C@H]3O)c(O)c(O)c1C2=O	DDE Tn6 FP inh 18
CC(=O)C1(C(=O)NCc2ccccc2)CC(c2ccccn2)=NO1 (stereo not given)	none (no result: CRFBP-R2 agonist, CRFR2-BP antag)
CCOc1cc(N(CC)CC)ccc1/C=C(/C#N)c1nc2ccccc2[nH]1	CRFBP-R2 agonist 97
Cc1ccc(S(=O)(=O)N2c3ccccc3OCC2C(C)(C)C)cc1 (stereo not given)	CRFR2-BP antag 90
CCOC(=O)[C@]12CCCC=C1N(CCc1ccc(Cl)cc1)C(=O)[C@@H]2CC(=O)NCCC(C)C	none (no result: CRFBP-R2 agonist, CRFR2-BP antag)
CCN(CC)C(=O)c1ccc2c(c1)NC(=O)C(C)(C)O2	none (no result: CRFBP-R2 agonist, CRFR2-BP antag)
Cn1c(=O)cc(OCC(=O)NCCCN2CCN(c3ccccc3F)CC2)c2ccccc21	none
Cc1cn([C@H]2C[C@H](O)[C@@H](/C=C/C(=O)NCC(c3ccccc3)c3ccccc3)O2)c(=O)[nH]c1=O	none (no result: CRFBP-R2 agonist, CRFR2-BP antag)
CCCCCN1CCCCC(NC(=O)c2ccc(F)cc2)C1=O (stereo not given)	none (no result: CRFBP-R2 agonist, CRFR2-BP antag)
COc1cccc2cc3c(nc12)C[C@@H]1CCCC(=O)N2CCC[C@@]12C3	none (no result: CRFBP-R2 agonist, CRFR2-BP antag)
CCOC(=O)c1cc2c(=O)c3cc(C)ccc3oc2nc1C	CRFR2-BP antag 67 (no result: DDE Tn7 FP inh, DDE Tn6 FP inh)
CC1CN(C(=O)c2ccc(NS(=O)(=O)c3cccc(Cl)c3)cc2)CC(C)O1 (stereo not given)	none
CN(C)c1cccc(/C=C2\CC3(OC(=O)c4ccc(Cl)cc4)CCCN2C3)c1 (stereo not given)	none (no result: CRFBP-R2 agonist, CRFR2-BP antag)
COc1ccc(/C=c2\s/c(=C/C(=O)c3ccc(C)cc3)[nH]c2=O)c(OC)c1	CRFBP-R2 agonist 123
COc1ccc(S[C@]2(C(=O)N3CCCC3)CC(=O)N(C(=O)CCc3ccccc3)[C@@H]2c2ccc(OC)cc2)cc1	none (no result: CRFBP-R2 agonist, CRFR2-BP antag)
OCC[n+]1ccc(/C=C/c2c[nH]c3ccccc23)cc1	CRFBP-R2 agonist 119
COc1ccc(S(=O)(=O)N2CCCC(C(=O)NCc3ccncc3)C2)cc1 (stereo not given)	CRFR2-BP antag 56
Cc1ccc(C(=O)N/C(=C\c2ccc(-c3ccc([N+](=O)[O-])cc3)o2)C(=O)NC2CCS(=O)(=O)C2)cc1 (stereo not given)	CRFBP-R2 agonist 95
COc1cccc(NC(=O)C2CCCN(S(=O)(=O)c3ccc(-n4cnnn4)cc3)C2)c1 (stereo not given)	CRFR2-BP antag 86
Cn1c(OCc2ccc3c(c2)OCO3)nc2c1c(=O)n(Cc1ccc(Cl)c(Cl)c1)c(=O)n2C	none
CCC1(c2ccccc2)NC(=O)N(CC(=O)N2CCc3ccccc32)C1=O (stereo not given)	none
CCOc1ccc(NS(=O)(=O)c2ccc(C(=O)N3CC(C)OC(C)C3)cc2)cc1 (stereo not given)	CRFBP-R2 agonist 108
